# From paper PMC2754715 (Chemical biology & drug design, 2009)
# Tests used:
# [1] = test system: TNF-α secretion by LPS-stimulated THP-1 cells; test: TNF-α secretion assay in LPS-stimulated THP-1 cells; type: cell-based, human; conditions: for Suppression of TNF-α secretion (in words): 50 μg/ml, Figure 2; for inhibition at 100 µg/mL: Homo sapiens, THP-1, read-out: % Inhibition of TNF-α secretion
# Method in brief: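 THP-1 cells (RPMI-1640 with 0.05 mM 2-mercaptoethanol, 2 mM glutamine, 10% FBS) plated in log phase at 4 × 10^5/well. After 24 h, 50 nM PMA is added with test compound; after 24 h more, medium is replaced with compound-only medium. After 24 h, LPS 10 μg/ml is added, supernatants taken at 2 h, and human TNF-α measured by ELISA against the kit standard curve. Run in triplicate; % inhibition.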
# [2] = test system: LPS-induced lethality in mice; test: LPS-induced endotoxic shock model; type: in vivo; conditions: for Protection from lethal dose of LPS (mortality/morbidity): 40 mg/kg ip pretreatment, 24 h observation
# Method in brief: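 C57 mice (8–12 weeks, 20–25 g, n = 8) get test compound i.p., then immediately a lethal i.p. LPS challenge. D-galactosamine (40 μg/g, as 4 μg/μL in DMSO) and E. coli LPS (0.25 μg/mouse, in 0.1 mL PBS with 1% BSA) are injected i.p. Controls get DMSO, then LPS. Mortality and morbidity are checked hourly for 24 h.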
# THP-1 cells = test: Cytotoxicity; type: cell-based, human; conditions: at concentrations active in the TNF-α secretion assay
# [3] = test system: TNF-α release from NIH3T3 cells; conditions: cited from earlier work
# TNF-α release in mice = conditions: cited from earlier work
# LITAF = test: Western blot of LITAF expression in cells; type: cell-based; conditions: Figure 6
# Solubility = type: physicochemical
# [4] = Chemical stability in aqueous buffer; type: physicochemical
# Mouse plasma stability = type: in vitro ADME
# Caco-2 = Caco-2 permeability; type: in vitro ADME
# [5] = Preliminary pharmacokinetic evaluation; type: in vivo, mice; conditions: for half-life: mouse, in vivo
# IκB kinase (IKK) = conditions: kinase selectivity screening; cited from earlier work
# [6] = test system: PRAK (p38-regulated/activated kinase); conditions: kinase selectivity screening; cited from earlier work
# [7] = test system: MAPKAP-K3 (MAPK-activated protein kinase 3); conditions: kinase selectivity screening; cited from earlier work
# [8] = test system: DYRK1A (dual-specificity tyrosine-phosphorylated and regulated kinase 1A); conditions: kinase selectivity screening; cited from earlier work
# Aurora B = conditions: kinase selectivity screening; cited from earlier work
compound,measurement,setting,value
"COC1=CC(=O)O[C@@H](CCc2ccccc2)C1 [Compound 2, dihydrokavain]",Suppression of TNF-α secretion (in words),[1],reproducibly active
same,% Inhibition of TNF-α secretion,"[1]; LPS-treated THP-1 cells, 100 μg/ml, replicates in parentheses",95 (3) %
same,Survival rate at 24 h,[2]; 40 mg/Kg ip pretreatment,30%
same,Delay in time of death compared to vehicle treated animals,"[2]; 40 mg/Kg ip, animals that died",about a two hour delay
same,Protection from lethal dose of LPS (mortality/morbidity),[2],only partially protected
same,Cytotoxicity,THP-1 cells,did not show any cytotoxicity
same,Inhibition of TNF-α release (in words),[3],lower activity
same,Inhibition of TNF-α release in mice (in words),TNF-α release in mice,most potent inhibitor
COc1cc2c(cc1O)CC[n+]1cc3c(OC)c(OC)ccc3cc1-2.[I-] [Jatrorrhizine iodide],Protection from lethal dose of LPS (mortality/morbidity),[2],render mice immune to endotoxic shock-mediated death
same,Health of surviving animals,"[2]; 40 mg/kg ip, after 24h",poor health
"COC(=O)/C=C(\CC(O)c1ccc(-c2ccccc2)cc1)OC (stereo not drawn) [Compound 16, (E)-Methyl 5-(biphenyl-4-yl)-5-hydroxy-3-methoxypent-2-enoate]",Suppression of TNF-α secretion,[1],≥ 50%
same,Dose response of TNF-α secretion suppression,[1]; Figure 5,dose-responsive manner
same,inhibition at 100 µg/mL,[1],58%
same,LITAF expression,LITAF,nearly ablated LITAF expression
"COC1=CC(=O)OC(c2ccc(-c3ccccc3)cc2)C1 (stereo not drawn) [Compound 15, 6-(Biphenyl-4-yl)-4-methoxy-5,6-dihydro-2H-pyran-2-one]",inhibition at 100 µg/mL,[1],-9%
"COC1=CC(=O)O[C@@H](/C=C/c2ccccc2)C1 [Compound 1, kavain]",Suppression of TNF-α secretion (in words),[1],reproducibly active
same,inhibition at 100 µg/mL,[1],98%
same,LITAF expression,LITAF,evidently do not
same,Protection from lethal dose of LPS (mortality/morbidity),[2],no mortality or overt morbidity observed for at least 24 hours
same,solubility,"Solubility; PBS buffer, pH 7, aqueous buffer",> 500 µM
same,Solubility (in words),Solubility; pH 7,highly soluble
same,Chemical stability (in words),[4]; aqueous buffer,good chemical stability
same,"Chemical Stability, degradation","[4]; at 1 hr, pH=7","<10% degradation at 1 hr, pH=7"
same,"Mouse plasma stability, remaining","Mouse plasma stability; at 2h, 5 μM dose",99% remaining at 2h (5 μM dose)
same,Stability in plasma (in words),Mouse plasma stability; mouse plasma,good chemical stability
same,"Caco-2 permeability, Papp(B→A)/Papp(A→B)",Caco-2,Papp(B→A)/Papp(A→B)=0.7
same,Cell permeability (in words),Caco-2; Caco-2 assay,high level of cell permeability
same,Clearance (in words),"[5]; following dosing, mice",rapidly cleared
same,half-life,"[5]; iv, 1 mg/kg",< 15 min
same,half-life,"[5]; po, 10 mg/kg",< 40 min
same,Cytotoxicity,THP-1 cells,did not show any cytotoxicity
"COC1=CC(=O)O[C@@H](/C=C/c2ccc3c(c2)OCO3)C1 [Compound 4, methysticin]",Suppression of TNF-α secretion (in words),[1],essentially inactive
same,Suppression of TNF-α secretion (in words),[1]; listed as methysticin,inactivity
same,inhibition at 100 µg/mL,[1],43%
"COC1=CC(=O)O[C@@H](CCc2ccc3c(c2)OCO3)C1 [Compound 3, dihydromethysticin]",Suppression of TNF-α secretion (in words),[1],essentially inactive
same,Suppression of TNF-α secretion (in words),[1]; listed as dihydromethysticin,inactivity
same,inhibition at 100 µg/mL,[1],37%
"COc1ccc(C=CC(=O)c2c(O)cc(OC)cc2OC)cc1 [Compound 8, flavokavain A]",Inhibition of IKK,IκB kinase (IKK),inhibits
same,Inhibition of PRAK,[6],inhibits
same,Inhibition of MAPKAP-K3,[7],inhibits
same,Inhibition of DYRK1A,[8],inhibits
same,Inhibition of Aurora B,Aurora B,inhibits
